Screening results as filed in PubChem BioAssay.
ATG4B inhibitor: ATG4B protease inhibitors, primary screen, biochemical, fluorescence, uHTS. Cysteine protease ATG4B (Homo sapiens), Q9Y4P1. ATG4B cleavage of LC3-PLA2, NBD-HPC fluorescence, 1 h. inhibition, % at 8.33 µM. 0.51% of 340,000 active; in the data active = inhibition above about 40%
TbMetRS inhib: T. brucei MetRS inhibitors, primary screen, biochemical, luminescence; purified T. brucei MetRS, ATP depletion, Kinase-Glo luminescence; methionyl-tRNA synthetase (Trypanosoma brucei brucei); inhibition, % at 11.9 µM; 0.4% of 360,000 active;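 active = inhibition above a per-plate cutoff of the control wells' mean inhibition plus 3 SD, cut at about 5.5% in these data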;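 note: 0% = DMSO wells median and 100% = median of wells with control inhibitor compound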
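technique = Kinase-Glo luminescence, ATP depletion format | system = purified MetRS (methionyl-tRNA synthetase) enzyme from Trypanosoma brucei | timing = 15 min preincubation, 2 h reaction, all 25 °C | evaluation = percent inhibition versus plate control medians | dosing = single dose, 11.9 µM final nominal, 0.9% final DMSO | also added = substrates ATP, L-methionine and bulk Escherichia coli tRNA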
Rin1 Abl inh: inhibitors of Rin1-Abl protein binding, primary screen, biochemical, TR-FRET. Tyrosine-protein kinase ABL1 (Homo sapiens) + Ras and Rab interactor 1 (Homo sapiens), …. inhibition, % at 7.35 µM. 0.4% of 360,000 active; in the data active = inhibition above about 5%, passing the limit was not always enough
UCH37 DUB inh: inhibitors of human UCH37 deubiquitinase, primary screen, biochemical, Ub-AMC cleavage, fluorescence. 0.33% of 330,000 active. purified proteasome/UCH37. Ubiquitin carboxyl-terminal hydrolase isozyme L5 (Homo sapiens), Q9Y5K5. inhibition, % (test concentration not listed);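 active = mean inhibition over replicate wells above about 20%, limit read from the data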;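 note: 0% = compound-free wells with enzyme and 100% = wells lacking proteasome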
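Reagent: Ub-AMC substrate; assay system: Proteasome-associated human UCH37 deubiquitinase; controls: no-proteasome and no-compound wells; read-out: % inhibition of Ub-AMC cleavage fluorescence; timing: 30 min preincubation with enzyme, 25 min cleavage at room temperature; signal: AMC fluorescence from Ub-AMC cleavage, excitation 355 nm, emission 460 nm; buffer or medium: Tris-HCl pH 7.4 plus ovalbumin, ATP-MgCl2, DTT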
ATG4B confirm: ATG4B protease inhibitors, retest, confirmation, biochemical, fluorescence, single concentration; AID 504757, 2011; shares compounds with ATG4B inhibitor; 92% of 320 active; ATG4B protease fluorescent substrate cleavage assay; inhibition, % at 8.33 µM; in the data active = inhibition above about 39%
PLA2 ctr: PLA2 enzyme inhibition, counter-screen for ATG4B inhibitor project, biochemical, single concentration, uHTS hits; shares compounds with ATG4B inhibitor; purified PLA2, NBD-C6-HPC fluorescence, 45 min; AID 588402, 2011; inhibition, % at 8.33 µM; 66% of 1,600 active; in the data active = inhibition above about 50%
Numbers without * were called inactive. Rows were chosen to be rich in hits. Some 1.4% of all compounds tested hit in one or more screens of this group.

How did NC(=O)C1CCN(CC(=O)c2c[nH]c3ccc(F)cc23)CC1 do in these assays?
ATG4B inhibitor: 3; TbMetRS inhib: 4; Rin1 Abl inh: -1; UCH37 DUB inh: 6

Results for Cc1cccc2nc(-c3ccccc3)nc(N3CCC(O)(c4ccc(Cl)cc4)CC3)c12 ?
ATG4B inhibitor: 41*; TbMetRS inhib: -1; Rin1 Abl inh: 0; UCH37 DUB inh: -9; PLA2 ctr: 23

How did O=C(Oc1c(-c2ccccc2)c(=O)n2c3c(cccc13)CC2)c1ccco1 do in these assays?
ATG4B inhibitor: 4; TbMetRS inhib: -1; Rin1 Abl inh: 0; UCH37 DUB inh: 3

What do the screens show for `CN(C)/C=C(\C=NOCc1ccc(Cl)cc1Cl)C(=O)Nc1ccc(Cl)c(Cl)c1`?
UCH37 DUB inh: 8

Results for CCCCn1c(SCC(=O)Nc2cc(C)[nH]n2)nc2ccsc2c1=O ?
ATG4B inhibitor: 45*; TbMetRS inhib: 0; Rin1 Abl inh: -2; UCH37 DUB inh: -1; ATG4B confirm: 56*; PLA2 ctr: 44

What do the screens show for `CC(C)c1ccc(/C=C/C(=O)N2CCc3ccccc3C2)cc1`?
ATG4B inhibitor: 59*; TbMetRS inhib: 0; Rin1 Abl inh: -1; UCH37 DUB inh: -1; PLA2 ctr: 63*

What do the screens show for `COc1cccc(CN(C)C(=O)C2CCCN(C(=O)c3ccc(Cl)cc3)C2)c1` (stereo not given)?
TbMetRS inhib: 0; Rin1 Abl inh: -1

How did COc1ccc(C(=O)c2cnc3ccccc3c2-c2ccccc2)cc1 do in these assays?
ATG4B inhibitor: 72*; TbMetRS inhib: -1; Rin1 Abl inh: 1; UCH37 DUB inh: 3; PLA2 ctr: 83*

What do the screens show for `O=S(=O)(Nc1nc2ccccc2nc1N1CCN(c2ccccc2F)CC1)c1ccc(Cl)cc1`?
ATG4B inhibitor: 71*; TbMetRS inhib: -1; Rin1 Abl inh: 1; UCH37 DUB inh: 2; PLA2 ctr: 68*

Results for S=C(NCc1ccc(Cl)cc1)Nc1ccccc1Cl ?
ATG4B inhibitor: 10; TbMetRS inhib: 0; Rin1 Abl inh: 0; UCH37 DUB inh: 3

What do the screens show for `O/N=C(/c1ccc(F)cc1)C1CC1c1c(F)cccc1Cl` (stereo not given)?
ATG4B inhibitor: 48*; TbMetRS inhib: 0; Rin1 Abl inh: 4; PLA2 ctr: 47

How did Cc1[nH]c2ccc(C(=O)N3CCN(c4cccc(Cl)c4)CC3)cc2c1C do in these assays?
ATG4B inhibitor: -3; TbMetRS inhib: 0; Rin1 Abl inh: -1; UCH37 DUB inh: 4

What do the screens show for `O=C(O)COc1ccccc1/C=N/NC(=O)Cc1csc(Nc2cccc(C(F)(F)F)c2)n1`?
ATG4B inhibitor: 7; TbMetRS inhib: -1; Rin1 Abl inh: 2

How did CC12CCC(=O)C=C1CCC1C2CCC2(C)C1CC[C@]2(O)C(=O)CO (stereo not given in full) do in these assays?
ATG4B inhibitor: 5; TbMetRS inhib: 0; Rin1 Abl inh: 0; UCH37 DUB inh: 4

What do the screens show for `CCOc1ccc(NCc2ccccc2OCc2cccc(F)c2)cc1`?
ATG4B inhibitor: 46*; TbMetRS inhib: -1; Rin1 Abl inh: 1; UCH37 DUB inh: -2; ATG4B confirm: 60*; PLA2 ctr: 36

Results for Cc1ccc(SCc2nc3ccccc3[nH]2)cc1 ?
ATG4B inhibitor: 4; TbMetRS inhib: 4; Rin1 Abl inh: -1; UCH37 DUB inh: 0

How did CCCC1=NN2C(=N)/C(=C\c3cc(C)n(-c4cc(C)cc(C)c4)c3C)C(=O)N=C2S1 do in these assays?
ATG4B inhibitor: 58*; TbMetRS inhib: 0; Rin1 Abl inh: -2; UCH37 DUB inh: -21; PLA2 ctr: 55*

Results for O=C(NCc1ccc(Cl)cc1Cl)C1CCN(S(=O)(=O)c2ccc3c(c2)OCCCO3)CC1 ?
ATG4B inhibitor: 42*; TbMetRS inhib: 1; Rin1 Abl inh: 1; UCH37 DUB inh: 0; PLA2 ctr: 55*
